{
  "source": "ChEMBL document CHEMBL4219124",
  "about": "“Alleviating CYP and hERG liabilities by structure optimization of dihydrofuran-fused tricyclic benzo[d]imidazole series - Potent, selective and orally efficacious microsomal prostaglandin E synthase-1 (mPGES-1) inhibitors: Part-2” (Bioorg Med Chem Lett, 2018)",
  "tested_on": "Cavia porcellus",
  "assay": "Analgesic activity in Dunkin-Hartley guinea pig hyperalgesia pain model assessed as inhibition of LPS-induced hyperalgesia at 10 mg/kg, po administered 2 hrs prior to LPS challenge measured after 4.5 hrs relative to control",
  "assay_type": "functional",
  "in_short": "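Guinea pigs received compound orally, once daily, at 10, 30 or 100 mg/kg, 2 h before LPS was injected into the plantar surface of the right paw. Saline-injected animals served as the comparison for thermal hyperalgesia. Plasma and brain drug levels taken 7 h after dosing, mean of n = 6–9 per group, from a single experiment.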",
  "data": [
    {"smiles": "O=C(O)Cc1ccccc1Nc1c(Cl)cccc1Cl", "note": "[DICLOFENAC]", "values": [
      {"measurement": "inhibition in vivo at 10 mg/kg", "value": 85, "unit": "%"}
    ]}
  ]
}
